For 1 molecule, conc. for maximal amylase release results are on record in ChEMBL document CHEMBL1123803, “Synthesis and biological activities of pseudopeptide analogues of the C-terminal heptapeptide of cholecystokinin. On the importance of the peptide bonds” (J Med Chem, 1987).

The species named for the assay is Rattus norvegicus. The experiment in a line: Activity on Amylase release from rat pancreatic acini was determined. The format is functional. The procedure, abridged:
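Dispersed rat pancreatic acini (about 1 mg protein/mL) in Hepes pH 7.4 standard incubation solution with 1% BSA, 1 mM calcium, 5 mM theophylline, gassed 95% O2/5% CO2; incubated 30 min at 37 °C across a concentration range. Amylase measured with Phadebas reagent; release = with minus without secretagogue, as percent of maximal CCK-8 stimulation. Duplicates, means of at least three experiments.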

As to `CCCC[C@H](NC(=O)[C@H](Cc1ccc(OS(=O)(=O)O)cc1)NC(=O)[C@H](CC(=O)O)NC(=O)OC(C)(C)C)C(=O)NCC(=O)N[C@@H](Cc1c[nH]c2ccccc12)C(=O)N[C@@H](CCCC)C(=O)N[C@@H](CC(=O)O)C(=O)N[C@@H](Cc1ccccc1)C(N)=O`, the conc. for maximal amylase release is 300 pM.
